Experimental data published in article PMC8966662 (RSC Advances, 2022).
Where two headings read alike, the source gives them in different places.

How the values were obtained:
[1] = ref 13 (Grande et al.); cited from earlier work
[2] = in vitro bioavailability, dialysis tubing procedure; format: in vitro ADME; conditions: sum of pepsin (stage 1) and pancreatin (stage 2) bioavailability
How it was run: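 Test compound at 1.0 × 10³ μM in DMSO, with porcine pepsin and 2.0 w/v% sodium cholate, sealed in a dialysis bag in 8.5 × 10⁻¹ N HCl, shaking at 37 ± 0.5 °C for 2 h. Porcine pancreatin in NaHCO3, amylase and esterase then added; bag in pH 7.0 phosphate buffer, 37 °C, 4 h. Outer liquid sampled after each stage and quantified by UV-Vis against pH 1.0/7.0 calibration curves as % unchanged compound recovered; triplicate.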

strain TA 98 = conditions: cited from earlier work
[3] = 2,2-diphenyl-1-picrylhydrazyl; format: biochemical; conditions: result in words
How it was run: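 DPPH· freshly prepared at 50 μM in methanol; test compound stocks in DMSO. Sample mixed with DPPH· solution, kept 30 min in the dark, absorbance read at 517 nm by UV-Vis. %RSA calculated against DMSO vehicle control across a series of sample concentrations. IC50 taken from %RSA plots.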

| SMILES | total in vitro bioavailability [2] [%] | also measured |
| --- | --- | --- |
| O=c1c(O)c(-c2ccc(O)c(O)c2)oc2cc(O)cc(O)c12 [Compound 1S0, quercetin] |  | total in vitro bioavailability [1]: 10.7 ± 1.3% |
| NC(=O)COc1cc(OCC(N)=O)c2c(=O)c(OCC(N)=O)c(-c3ccc(OCC(N)=O)c(OCC(N)=O)c3)oc2c1 [Compound 1S3, 2,2′,2′′-((2-(3,4-bis(2-amino-2-oxoethoxy)phenyl)-4-oxo-4H-chromene-3,5,7-triyl)tris(oxy))triacetamide] | 20.70 ± 0.29 | toxicity in mutagenicity study (strain TA 98): nontoxic |
| O=c1cc(-c2ccc(O)cc2)oc2cc(O)cc(O)c12 [Compound 2S0, apigenin, reference compound] | 16.59 | DPPH free radical scavenging activity (%RSA) [3]: very low |
| NC(=O)COc1ccc(-c2cc(=O)c3c(OCC(N)=O)cc(OCC(N)=O)cc3o2)cc1 [Compound 2S3, 2,2′-((2-(4-(2-amino-2-oxoethoxy)phenyl)-4-oxo-4H-chromene-5,7-diyl)bis(oxy))diacetamide] | 22.20 ± 0.82 | DPPH free radical scavenging activity (%RSA) [3]: very low; toxicity in mutagenicity study (strain TA 98): nontoxic; mutagenic activity (strain TA 98; strain TA 98): did not show any mutagenic activity |
| NC(=O)COc1ccc2c(=O)c(OCC(N)=O)c(-c3ccc(OCC(N)=O)c(OCC(N)=O)c3)oc2c1 [Compound 3S3, 2,2′-((4-(3,7-bis(2-amino-2-oxoethoxy)-4-oxo-4H-chromen-2-yl)-1,2-phenylene)bis(oxy))diacetamide] | 34.81 ± 0.85 |  |
| NC(=O)COc1ccc(-c2oc3cc(OCC(N)=O)cc(OCC(N)=O)c3c(=O)c2OCC(N)=O)cc1 [Compound 4S3, 2,2′,2′′-((2-(4-(2-amino-2-oxoethoxy)phenyl)-4-oxo-4H-chromene-3,5,7-triyl)tris(oxy))triacetamide] | 21.34 ± 0.50 |  |
| NC(=O)COc1cc(OCC(N)=O)c2c(=O)cc(-c3ccc(OCC(N)=O)c(OCC(N)=O)c3)oc2c1 [Compound 5S3, 2,2′-((4-(5,7-bis(2-amino-2-oxoethoxy)-4-oxo-4H-chromen-2-yl)-1,2-phenylene)bis(oxy))diacetamide] | 34.87 ± 0.87 |  |

Continued, in another order:

| total in vitro bioavailability [2] [%] | SMILES | also measured |
| --- | --- | --- |
| 16.19 | O=c1c(O)c(-c2ccc(O)c(O)c2)oc2cc(O)ccc12 [Compound 3S0, Fisetin, reference compound] |  |
| 15.40 | O=c1c(O)c(-c2ccc(O)cc2)oc2cc(O)cc(O)c12 [Compound 4S0, kaempferol, reference compound] |  |
| 19.29 | O=c1cc(-c2ccc(O)c(O)c2)oc2cc(O)cc(O)c12 [Compound 5S0, luteolin, reference compound] |  |
